ChEMBL document CHEMBL3045677, “Sulfonamide-1,2,4-thiadiazole derivatives as antifungal and antibacterial agents: synthesis, biological evaluation, lipophilicity, and conformational studies” (2010)
In brackets after ≈: the same amount, converted by molar mass.

Tests used:
Aspergillus flavus = assay: Antifungal activity against Aspergillus flavus ATCC 9643 at 28 degC measured after 72 hr by microdilution method; format: functional; conditions: ATCC 9643, 72 h
Summary of the method: (§1)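 Fungi were kept on malt agar at 4 °C. Spores were washed off with sterile 0.85% saline containing 0.1% Tween 80 and adjusted to about 1.0×10⁵ per well. Compounds were dissolved in DMSO (1 mg/ml stock) and serially diluted in malt broth with inoculum in 96-well plates, 72 h at 28 °C, for MIC. MFC came from subculture into fresh broth for a further 72 h at 28 °C.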

Pseudomonas aeruginosa [1] = assay: Antibacterial activity against Pseudomonas aeruginosa ATCC 27853 at […] degC measured after 72 hr by microdilution method; format: functional; conditions: ATCC 27853, 72 h
Summary of the method: (§2)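 Bactericidal endpoint: after the 24 h broth microdilution (1.0×10⁴ CFU per well, LB broth, […] °C), wells were serially subcultured into plates of fresh broth and incubated a further 72 h. MBC was the lowest concentration with no visible growth, taken as 99.5% killing of the original inoculum.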

Bacillus cereus [2] = assay: Antibacterial activity against clinical isolate Bacillus cereus at […] degC measured after 24 hr by microdilution method; format: functional
Summary of the method: (§3)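 Bacteria suspended in sterile saline at 1.0×10⁵ CFU/ml and added at 1.0×10⁴ CFU per well to LB broth with compound (1 mg/ml) in 96-well plates. Incubated 24 h at […] °C. MIC was the lowest concentration without visible growth under a binocular microscope. OD 655 nm was read against a blank and a positive control.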

Aspergillus niger = assay: Antifungal activity against Aspergillus niger ATCC 6275 at 28 degC measured after 72 hr by microdilution method; format: functional; conditions: ATCC 6275, 72 h; summary of the method: as §1
Salmonella typhimurium [3] = assay: Antibacterial activity against Salmonella enterica subsp. enterica serovar Typhimurium ATCC 13311 at […] degC measured after 24 hr by microdilution method; format: functional; conditions: ATCC 13311, 24 h; summary of the method: as §3
Listeria monocytogenes [4] = assay: Antibacterial activity against Listeria monocytogenes NCTC 7973 at […] degC measured after 24 hr by microdilution method; format: functional; conditions: NCTC 7973, 24 h; summary of the method: as §3
Escherichia coli [5] = assay: Antibacterial activity against Escherichia coli ATCC 35210 at […] degC measured after 72 hr by microdilution method; format: functional; conditions: ATCC 35210, 72 h; summary of the method: as §2
Listeria monocytogenes [6] = assay: Antibacterial activity against Listeria monocytogenes NCTC 7973 at […] degC measured after 72 hr by microdilution method; format: functional; conditions: NCTC 7973, 72 h; summary of the method: as §2
Staphylococcus aureus [7] = assay: Antibacterial activity against Staphylococcus aureus ATCC 6538 at […] degC measured after 72 hr by microdilution method; format: functional; conditions: ATCC 6538, 72 h; summary of the method: as §2
Micrococcus flavus [8] = assay: Antibacterial activity against Micrococcus flavus ATCC 10240 at […] degC measured after 24 hr by microdilution method; format: functional; conditions: ATCC 10240, 24 h; summary of the method: as §3
Aspergillus fumigatus = assay: Antifungal activity against plant isolate Aspergillus fumigatus at 28 degC measured after 72 hr by microdilution method; format: functional; summary of the method: as §1
Proteus mirabilis [9] = assay: Antibacterial activity against Proteus mirabilis at […] degC measured after 72 hr by microdilution method; format: functional; summary of the method: as §2
Penicillium ochrochloron = assay: Antifungal activity against Penicillium ochrochloron ATCC 9112 at 28 degC measured after 72 hr by microdilution method; format: functional; conditions: ATCC 9112, 72 h; summary of the method: as §1
Proteus mirabilis [10] = assay: Antibacterial activity against Proteus mirabilis at […] degC measured after 24 hr by microdilution method; format: functional; summary of the method: as §3
Bacillus cereus [11] = assay: Antibacterial activity against clinical isolate Bacillus cereus at […] degC measured after 72 hr by microdilution method; format: functional; summary of the method: as §2
Trichoderma viride = assay: Antifungal activity against Hypocrea rufa IAM 5061 at 28 degC measured after 72 hr by microdilution method; format: functional; conditions: IAM 5061, 72 h; summary of the method: as §1
Micrococcus flavus [12] = assay: Antibacterial activity against Micrococcus flavus ATCC 10240 at […] degC measured after 72 hr by microdilution method; format: functional; conditions: ATCC 10240, 72 h; summary of the method: as §2
Pseudomonas aeruginosa [13] = assay: Antibacterial activity against Pseudomonas aeruginosa ATCC 27853 at […] degC measured after 24 hr by microdilution method; format: functional; conditions: ATCC 27853, 24 h; summary of the method: as §3
Aspergillus versicolor = assay: Antifungal activity against Aspergillus versicolor ATCC 11730 at 28 degC measured after 72 hr by microdilution method; format: functional; conditions: ATCC 11730, 72 h; summary of the method: as §1
Salmonella typhimurium [14] = assay: Antibacterial activity against Salmonella enterica subsp. enterica serovar TyphimuriumATCC 13311 at […] degC measured after 72 hr by microdilution method; format: functional, Salmonella enterica subsp. enterica serovar Typhimurium; conditions: ATCC 13311, 72 h; summary of the method: as §2
Staphylococcus aureus [15] = assay: Antibacterial activity against Staphylococcus aureus ATCC 6538 at […] degC measured after 24 hr by microdilution method; format: functional; conditions: ATCC 6538, 24 h; summary of the method: as §3
Talaromyces funiculosus = assay: Antifungal activity against Talaromyces funiculosus ATCC 36839 at 28 degC measured after 72 hr by microdilution method; format: functional; conditions: ATCC 36839, 72 h; summary of the method: as §1
Escherichia coli [16] = assay: Antibacterial activity against Escherichia coli ATCC 35210 at […] degC measured after 24 hr by microdilution method; format: functional; conditions: ATCC 35210, 24 h; summary of the method: as §3
Fulvia fulva = assay: Antifungal activity against Passalora fulva TK5318 at 28 degC measured after 72 hr by microdilution method; format: functional; conditions: TK5318, 72 h; summary of the method: as §1

COc1cc(Cc2nnc(Nc3ccc(C(F)(F)F)cc3)s2)c(S(=O)(=O)N2CCN(C)CC2)cc1OC
MFC (Aspergillus flavus): 35.8 µM (≈ 20 µg/mL)
MIC (Aspergillus flavus): 17.9 µM (≈ 9.98 µg/mL)
MBC (Pseudomonas aeruginosa [1]): 35.8 µM (≈ 20 µg/mL)
MIC (Bacillus cereus [2]): 17.9 µM (≈ 9.98 µg/mL)
MFC (Aspergillus niger): 35.8 µM (≈ 20 µg/mL)
MIC (Aspergillus niger): 17.9 µM (≈ 9.98 µg/mL)
MIC (Salmonella typhimurium [3]): 17.9 µM (≈ 9.98 µg/mL)
MIC (Listeria monocytogenes [4]): 17.9 µM (≈ 9.98 µg/mL)
MBC (Escherichia coli [5]): 17.9 µM (≈ 9.98 µg/mL)
MBC (Listeria monocytogenes [6]): 35.8 µM (≈ 20 µg/mL)
MBC (Staphylococcus aureus [7]): 35.8 µM (≈ 20 µg/mL)
MIC (Micrococcus flavus [8]): 17.9 µM (≈ 9.98 µg/mL)
MFC (Aspergillus fumigatus): 17.9 µM (≈ 9.98 µg/mL)
MIC (Aspergillus fumigatus): 8.9 µM (≈ 4.96 µg/mL)
MBC (Proteus mirabilis [9]): 35.8 µM (≈ 20 µg/mL)
MFC (Penicillium ochrochloron): 35.8 µM (≈ 20 µg/mL)
MIC (Penicillium ochrochloron): 17.9 µM (≈ 9.98 µg/mL)
MIC (Proteus mirabilis [10]): 17.9 µM (≈ 9.98 µg/mL)
MBC (Bacillus cereus [11]): 17.9 µM (≈ 9.98 µg/mL)
MFC (Trichoderma viride): 17.9 µM (≈ 9.98 µg/mL)
MIC (Trichoderma viride): 8.9 µM (≈ 4.96 µg/mL)
MBC (Micrococcus flavus [12]): 35.8 µM (≈ 20 µg/mL)
MIC (Pseudomonas aeruginosa [13]): 17.9 µM (≈ 9.98 µg/mL)
MFC (Aspergillus versicolor): 35.8 µM (≈ 20 µg/mL)
MIC (Aspergillus versicolor): 17.9 µM (≈ 9.98 µg/mL)
MBC (Salmonella typhimurium [14]): 35.8 µM (≈ 20 µg/mL)
MIC (Staphylococcus aureus [15]): 17.9 µM (≈ 9.98 µg/mL)
MFC (Talaromyces funiculosus): 17.9 µM (≈ 9.98 µg/mL)
MIC (Talaromyces funiculosus): 8.9 µM (≈ 4.96 µg/mL)
MIC (Escherichia coli [16]): 17.9 µM (≈ 9.98 µg/mL)
MFC (Fulvia fulva): 17.9 µM (≈ 9.98 µg/mL)
MIC (Fulvia fulva): 8.9 µM (≈ 4.96 µg/mL)

CC1(C)S[C@@H]2[C@H](NC(=O)[C@H](N)c3ccccc3)C(=O)N2[C@H]1C(=O)O [AMPICILLIN]
MBC (Pseudomonas aeruginosa [1]): 1240 µM (≈ 433 µg/mL)
MIC (Bacillus cereus [2]): 248 µM (≈ 86.7 µg/mL)
MIC (Salmonella typhimurium [3]): 248 µM (≈ 86.7 µg/mL)
MIC (Listeria monocytogenes [4]): 372 µM (≈ 130 µg/mL)
MBC (Escherichia coli [5]): 492 µM (≈ 172 µg/mL)
MBC (Listeria monocytogenes [6]): 744 µM (≈ 260 µg/mL)
MBC (Staphylococcus aureus [7]): 372 µM (≈ 130 µg/mL)
MIC (Micrococcus flavus [8]): 248 µM (≈ 86.7 µg/mL)
MBC (Proteus mirabilis [9]): 492 µM (≈ 172 µg/mL)
MIC (Proteus mirabilis [10]): 372 µM (≈ 130 µg/mL)
MBC (Bacillus cereus [11]): 372 µM (≈ 130 µg/mL)
MBC (Micrococcus flavus [12]): 372 µM (≈ 130 µg/mL)
MIC (Pseudomonas aeruginosa [13]): 744 µM (≈ 260 µg/mL)
MBC (Salmonella typhimurium [14]): 492 µM (≈ 172 µg/mL)
MIC (Staphylococcus aureus [15]): 248 µM (≈ 86.7 µg/mL)
MIC (Escherichia coli [16]): 372 µM (≈ 130 µg/mL)

c1ccc(-c2ccc(C(c3ccccc3)n3ccnc3)cc2)cc1 (stereo unspecified) [BIFONAZOLE]
MFC (Aspergillus flavus): 640 µM (≈ 199 µg/mL)
MIC (Aspergillus flavus): 480 µM (≈ 149 µg/mL)
MFC (Aspergillus niger): 640 µM (≈ 199 µg/mL)
MIC (Aspergillus niger): 480 µM (≈ 149 µg/mL)
MFC (Aspergillus fumigatus): 640 µM (≈ 199 µg/mL)
MIC (Aspergillus fumigatus): 480 µM (≈ 149 µg/mL)
MFC (Penicillium ochrochloron): 640 µM (≈ 199 µg/mL)
MIC (Penicillium ochrochloron): 480 µM (≈ 149 µg/mL)
MFC (Trichoderma viride): 800 µM (≈ 248 µg/mL)
MIC (Trichoderma viride): 640 µM (≈ 199 µg/mL)
MFC (Aspergillus versicolor): 640 µM (≈ 199 µg/mL)
MIC (Aspergillus versicolor): 320 µM (≈ 99.3 µg/mL)
MFC (Talaromyces funiculosus): 800 µM (≈ 248 µg/mL)
MIC (Talaromyces funiculosus): 640 µM (≈ 199 µg/mL)
MFC (Fulvia fulva): 640 µM (≈ 199 µg/mL)
MIC (Fulvia fulva): 320 µM (≈ 99.3 µg/mL)

CC(=O)N1CCN(c2ccc(OCC3COC(Cn4ccnc4)(c4ccc(Cl)cc4Cl)O3)cc2)CC1 (stereo unspecified) [KETOCONAZOLE]
MFC (Aspergillus flavus): 3800 µM (≈ 2020 µg/mL)
MIC (Aspergillus flavus): 2850 µM (≈ 1510 µg/mL)
MFC (Aspergillus niger): 950 µM (≈ 505 µg/mL)
MIC (Aspergillus niger): 380 µM (≈ 202 µg/mL)
MFC (Aspergillus fumigatus): 950 µM (≈ 505 µg/mL)
MIC (Aspergillus fumigatus): 380 µM (≈ 202 µg/mL)
MFC (Penicillium ochrochloron): 3800 µM (≈ 2020 µg/mL)
MIC (Penicillium ochrochloron): 3800 µM (≈ 2020 µg/mL)
MFC (Trichoderma viride): 5700 µM (≈ 3030 µg/mL)
MIC (Trichoderma viride): 4750 µM (≈ 2520 µg/mL)
MFC (Aspergillus versicolor): 950 µM (≈ 505 µg/mL)
MIC (Aspergillus versicolor): 380 µM (≈ 202 µg/mL)
MFC (Talaromyces funiculosus): 950 µM (≈ 505 µg/mL)
MIC (Talaromyces funiculosus): 380 µM (≈ 202 µg/mL)
MFC (Fulvia fulva): 950 µM (≈ 505 µg/mL)
MIC (Fulvia fulva): 380 µM (≈ 202 µg/mL)

CN[C@@H]1[C@H](O[C@H]2[C@H](O[C@H]3[C@H](O)[C@@H](O)[C@H](N=C(N)N)[C@@H](O)[C@@H]3N=C(N)N)O[C@@H](C)[C@]2(O)C=O)O[C@@H](CO)[C@H](O)[C@H]1O [STREPTOMYCIN]
MBC (Pseudomonas aeruginosa [1]): 344 µM (≈ 200 µg/mL)
MIC (Bacillus cereus [2]): 43 µM (≈ 25 µg/mL)
MIC (Salmonella typhimurium [3]): 172 µM (≈ 100 µg/mL)
MIC (Listeria monocytogenes [4]): 258 µM (≈ 150 µg/mL)
MBC (Escherichia coli [5]): 344 µM (≈ 200 µg/mL)
MBC (Listeria monocytogenes [6]): 516 µM (≈ 300 µg/mL)
MBC (Staphylococcus aureus [7]): 344 µM (≈ 200 µg/mL)
MIC (Micrococcus flavus [8]): 86 µM (≈ 50 µg/mL)
MBC (Proteus mirabilis [9]): 344 µM (≈ 200 µg/mL)
MIC (Proteus mirabilis [10]): 172 µM (≈ 100 µg/mL)
MBC (Bacillus cereus [11]): 86 µM (≈ 50 µg/mL)
MBC (Micrococcus flavus [12]): 172 µM (≈ 100 µg/mL)
MIC (Pseudomonas aeruginosa [13]): 172 µM (≈ 100 µg/mL)
MBC (Salmonella typhimurium [14]): 344 µM (≈ 200 µg/mL)
MIC (Staphylococcus aureus [15]): 172 µM (≈ 100 µg/mL)
MIC (Escherichia coli [16]): 172 µM (≈ 100 µg/mL)
